For one assay, the system named is HCT-116. In words: Survival of human HCT116 cells after 48 hrs by MTS reduction assay. In kind it is functional, cell-based. The conditions noted are these: hct-116. In a few lines: (§1)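 Viability read by MTS reduction. IC50 taken from dose-response curves, triplicate measurements. HCT116 grown in McCoy's 5A with 10% FCS. MDA-MB-231 grown in DMEM with 10% FCS and seeded at 7500 cells/well.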

Assay [1] relates to SH-SY5Y. As to the kind of experiment: Survival of human SH-SY5Y cells after 24 hrs by MTS reduction assay. In kind it is functional, cell-based.
Assay [2] concerns SH-SY5Y. In words: Death of human SH-SY5Y cells at 25 uM after 48 hrs by LDH release assay. In kind it is functional. In a few lines:
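SH-SY5Y human neuroblastoma cells were grown in DMEM with 2 mM L-glutamine, antibiotics and 10% FCS at 37 °C under 5% CO2. […] Lactate dehydrogenase release was measured 48 h after addition and expressed as percent cell death.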

In a further assay the test system is A549. As to the kind of experiment: Survival of human A549 cells after 48 hrs by MTS reduction assay. In kind it is functional, cell-based.
In assay [3] the test system is SH-SY5Y. In words: Death of human SH-SY5Y cells in presence of 20 uM Q-VD-OPh by MTS reduction assay. Format: functional, cell-based.
For assay [4], the system named is SH-SY5Y. In words: Death of human SH-SY5Y cells in absence of 20 uM Q-VD-OPh by MTS reduction assay. In kind it is functional, cell-based.
For assay [5], the system named is SH-SY5Y. In words: Survival of human SH-SY5Y cells at 25 uM by MTS reduction assay. Format: functional, cell-based. In a few lines:
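Viability was read by MTS reduction and expressed as percent of untreated cells, as the average ± SE of three independent measurements, representative of two independent experiments.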

Another assay has as its system PC-3. In words: Survival of human PC3 cells after 48 hrs by MTS reduction assay. Format: functional, cell-based.
In the next assay the test system is BP8. As to the kind of experiment: Survival of […] AhR -/- BP8 cells after 48 hrs by MTS reduction assay. In kind it is functional, cell-based.
For the next assay, the system named is HEK293. As to the kind of experiment: Survival of human HEK293 cells after 48 hrs by MTS reduction assay. In kind it is functional, cell-based. The settings on record: hek293.
Another assay deals with HT-29. In words: Survival of human HT29 cells after 48 hrs by MTS reduction assay. In kind it is functional, cell-based. The settings on record: ht-29.
Assay [6] concerns the target Cyclin-dependent kinase 5/CDK5 activator 1 (Homo sapiens, UniProt Q00535+Q15078). As to the kind of experiment: (§2) Inhibition of mammalian CDK5/p25. In kind it is protein-complex assay. Summed up:
(§3)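 Recombinant CDK5 and p25, each expressed in E. coli as GST fusions and affinity-purified on glutathione agarose, mixed in equal amounts. Phosphate incorporation onto P81 paper read by scintillation counting, blank subtracted. Activity taken as % of uninhibited. IC50 from dose-response curves.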

The subject of another assay is MDA-MB-231. As to the kind of experiment: Survival of human MDA-MB-231 cells after 48 hrs by MTS reduction assay. In kind it is functional, cell-based. In a few lines: as §1
In another assay the test system is Huh-7. In words: Survival of human Huh7 cells after 48 hrs by MTS reduction assay. In kind it is functional, cell-based.
The subject of a further assay is F1 (hepatoma cell line). As to the kind of experiment: Survival of mouse F1 cells after 48 hrs by MTS reduction assay. The settings on record: F1.
Assay [7] concerns SH-SY5Y. In words: Survival of human SH-SY5Y cells after 48 hrs by MTS reduction assay. In kind it is functional, cell-based.
Assay [8] addresses Cyclin-dependent kinase 5/CDK5 activator 1 (Homo sapiens, UniProt Q00535). The assay is described as §2. Format: protein-complex assay. Summed up: as §3
Assay [9] in a line: Survival of mouse F1 cells after 48 hrs by MTS reduction assay. The conditions noted are these: Mus musculus, F1, 48 h.
Assay [10] in a line: Inhibition of starfish CDK1/cyclin B in presence of 15 uM ATP. On the set-up: species or system Marthasterias glacialis.
The mark [11] stands for this setting: Homo sapiens, SH-SY5Y, read-out: IC50.

Molecules are shown by their SMILES. Some results are limits rather than exact numbers.

Chain of Cyclin-dependent kinase 5/CDK5 activator 1 (Homo sapiens, UniProt Q00535+Q15078) (Q00535 whole entry, the tested form may be a part): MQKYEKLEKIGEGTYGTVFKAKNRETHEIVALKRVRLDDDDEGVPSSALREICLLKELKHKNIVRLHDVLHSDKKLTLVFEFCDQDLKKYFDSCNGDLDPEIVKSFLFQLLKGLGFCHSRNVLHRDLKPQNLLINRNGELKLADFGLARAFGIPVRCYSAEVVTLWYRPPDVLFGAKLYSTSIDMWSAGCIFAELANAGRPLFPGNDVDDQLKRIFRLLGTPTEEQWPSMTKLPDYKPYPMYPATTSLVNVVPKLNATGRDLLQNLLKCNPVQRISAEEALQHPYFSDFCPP
Chain of Cyclin-dependent kinase 5/CDK5 activator 1 (Homo sapiens, UniProt Q00535+Q15078) (Q15078 whole entry, the tested form may be a part): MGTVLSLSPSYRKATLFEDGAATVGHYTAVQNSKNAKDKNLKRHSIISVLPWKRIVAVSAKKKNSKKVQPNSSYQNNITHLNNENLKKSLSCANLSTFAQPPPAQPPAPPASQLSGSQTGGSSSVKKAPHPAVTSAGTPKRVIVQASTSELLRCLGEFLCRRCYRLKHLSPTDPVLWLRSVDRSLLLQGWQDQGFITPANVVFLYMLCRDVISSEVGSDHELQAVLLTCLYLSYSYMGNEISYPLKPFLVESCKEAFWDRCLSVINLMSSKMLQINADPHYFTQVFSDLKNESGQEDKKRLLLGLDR
Chain of Cyclin-dependent kinase 5/CDK5 activator 1 (Homo sapiens, UniProt Q00535) (Q00535 whole entry): as the sequence (Q00535 whole entry, the tested form may be a part) above
Chain of Cyclin-dependent kinase 5/CDK5 activator 1 (Homo sapiens, UniProt Q00535) (Q15078 whole entry, further chain): as the sequence (Q15078 whole entry, the tested form may be a part) above

For `Oc1[nH]c2c(Br)cccc2c1C1=Nc2ccccc2/C1=N\OCCN1CCNCC1`, the IC50 stood at 5.4 µM in the assay on HCT-116; 10.5 µM with SH-SY5Y [1] (sh-sy5y); 5.9 µM in the assay with A549 (a549); 10.3 µM in the assay on SH-SY5Y [3] (sh-sy5y); 10 µM in the assay on SH-SY5Y [4]; 6.1 µM in the assay with PC-3 (pc-3). Also, the half-maximal inhibitory concentration (IC50) is 5.6 µM in the assay on BP8 (bp8); 5 µM with HEK293; 6.3 µM with HT-29; greater than 10 µM in [6]; 5.3 µM in the assay on MDA-MB-231 (mda-mb-231); 5.3 µM with Huh-7 (huh-7). Also, the IC50 stood at 1.7 µM with F1 (hepatoma cell line) and 6.2 µM in the assay on SH-SY5Y [7] (sh-sy5y). Further, the Activity with SH-SY5Y [2] is given as 94%. The Survival in the assay with SH-SY5Y [5] was determined as 3%.

As to `CN(C)CCO/N=C1/C(c2c(O)[nH]c3c(Br)cccc23)=Nc2ccccc21`, the IC50 was determined as 6.5 µM in the assay on HCT-116; 4.1 µM in the assay with SH-SY5Y [1] (sh-sy5y); 21.8 µM with A549 (a549); 1.5 µM in the assay with SH-SY5Y [4] (sh-sy5y, read-out: IC50); 27.2 µM in the assay with PC-3 (pc-3); 19.5 µM with BP8 (bp8). In addition, the IC50 with HEK293 was 14.4 µM; with HT-29, 21.8 µM; in assay [6], greater than 10 µM; in the assay on MDA-MB-231 (mda-mb-231), 26.4 µM; in the assay with Huh-7 (huh-7) it was 19.6 µM; with F1 (hepatoma cell line), 5.5 µM. The same molecule had an IC50 in the assay with SH-SY5Y [7] (sh-sy5y) of 2 µM. Besides, in the assay with SH-SY5Y [2], the Activity is on record as 86%. The same molecule had a Survival in the assay on SH-SY5Y [5] of 1%.

Regarding `Cl.Cn1c(O)c(C2=Nc3ccccc3/C2=N\OCCN2CCCC2)c2cccc(Br)c21`, the IC50 in the assay with HCT-116 is 5.1 µM; in the assay with SH-SY5Y [1] (Homo sapiens, SH-SY5Y, 24 h) it was 7.3 µM; with A549 (Homo sapiens, A549, 48 h), 14.6 µM; in the assay on SH-SY5Y [3] (Homo sapiens, SH-SY5Y), 13 µM; in the assay with SH-SY5Y [4] (setting [11]) it was 5 µM; with PC-3 (Homo sapiens, PC-3, 48 h) it was 19 µM. Further, the IC50 in the assay with BP8 (bp8) is 7.5 µM; in the assay with HEK293 it was 8 µM; in the assay with HT-29 it was 5.4 µM; in assay [8], greater than 10 µM; in the assay on MDA-MB-231 (mda-mb-231) it was 12 µM; with Huh-7 (huh-7), 5.6 µM. Besides, the IC50 in assay [9] was 2900 nM; in the assay with SH-SY5Y [7] (Homo sapiens, SH-SY5Y, 48 h) it was 4 µM; in assay [10], greater than 10 µM. The same molecule gave an Activity in the assay on SH-SY5Y [2] of 94%. The molecule also yielded a Survival with SH-SY5Y [5] of 1%.

As for `CN(C)CCO/N=C1/C(c2c(O)[nH]c3c(Br)cccc23)=Nc2ccccc21.Cl`, the IC50 in the assay with HCT-116 is 2 µM; in the assay with SH-SY5Y [1] (Homo sapiens, SH-SY5Y, 24 h) it was 2.1 µM; in the assay on A549 (a549), 5.8 µM; with SH-SY5Y [3] (Homo sapiens, SH-SY5Y), greater than 25 µM; with SH-SY5Y [4] (setting [11]), 1.1 µM; in the assay with PC-3 (Homo sapiens, PC-3, 48 h) it was 15 µM. Moreover, the IC50 in the assay on BP8 (Mus musculus, BP8, 48 h) is greater than 30 µM; in the assay with HEK293 it was 3 µM; with HT-29 it was 2.4 µM; in assay [8], greater than 10 µM; in the assay with MDA-MB-231 (Homo sapiens, MDA-MB-231, 48 h), 18.8 µM; in the assay with Huh-7 (Homo sapiens, Huh-7, 48 h), 11.2 µM. Besides, the half-maximal inhibitory concentration (IC50) with F1 (hepatoma cell line) is 1.7 µM; with SH-SY5Y [7] (Homo sapiens, SH-SY5Y, 48 h), 1 µM; in assay [10] it was greater than 10 µM. The Activity with SH-SY5Y [2] is given as 84%. The Survival in the assay with SH-SY5Y [5] is reported as 5%.

With `Cn1c(O)c(C2=Nc3ccccc3/C2=N\OCCN2CCCC2)c2cccc(Br)c21`, the IC50 in the assay on HCT-116 is 13.6 µM; with SH-SY5Y [1] (sh-sy5y), 7.8 µM; in the assay on A549 (a549) it was 21 µM; in the assay with SH-SY5Y [3] (sh-sy5y), greater than 25 µM; in the assay on SH-SY5Y [4] (sh-sy5y, read-out: IC50), 6.1 µM; in the assay with PC-3 (pc-3), 21.6 µM. The IC50 with BP8 (bp8) was 18.8 µM; in the assay on HEK293 it was 21.4 µM; in the assay on HT-29, 19.8 µM; in [6], greater than 10 µM; in the assay with MDA-MB-231 (mda-mb-231) it was 26.8 µM; in the assay on Huh-7 (huh-7), 18.8 µM. In addition, the IC50 with F1 (hepatoma cell line) is 5.6 µM; with SH-SY5Y [7] (sh-sy5y), 5 µM. In the assay with SH-SY5Y [2], this molecule returned an Activity of 78%. Further, the Survival with SH-SY5Y [5] worked out at 15%.

Consider `Oc1[nH]c2c(Br)cccc2c1C1=Nc2ccccc2/C1=N\OCCN1CCOCC1`, for which, in the assay on SH-SY5Y [5], the Survival is given as 98%. Moreover, the IC50 in assay [6] was greater than 10 µM.

For `CCN(CC)CCO/N=C1/C(c2c(O)[nH]c3c(Br)cccc23)=Nc2ccccc21.Cl` (stereo in doubt; 13ls), the Survival in the assay with SH-SY5Y [5] is 72%. For the same molecule, the IC50 in assay [6] was greater than 10 µM.

Molecule `CCN(CC)CCO/N=C1/C(c2c(O)n(C)c3c(Br)cccc23)=Nc2ccccc21` came in with a Survival in the assay with SH-SY5Y [5] of 83%. The molecule further registered an IC50 in assay [6] greater than 10 µM.

(Values after ChEMBL document CHEMBL1137414, “3'-Substituted 7-halogenoindirubins, a new class of cell death inducing agents” (J Med Chem, 2006).)
